In ChEMBL document CHEMBL1137646, “Intracellular metabolism and persistence of the anti-human immunodeficiency virus activity of 2',3'-didehydro-3'-deoxy-4'-ethynylthymidine, a novel thymidine analog” (Antimicrob Agents Chemother, 2007):

Experiments:
[1] = biological target: Human immunodeficiency virus type 1 reverse transcriptase (Human immunodeficiency virus 1) (UniProt Q72547); test: Ratio of Ki to Km for HIV1 reverse transcriptase
[2] = tested on: RKO; test: Induction of thymidylate kinase expression in human RKO cells expressing Tet-On gene after 48 hrs by Western blotting relative to control; format: functional
Outline: (§1)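 Tet-On TMPK RKO cells were grown with doxycycline at 0, 50 or 3,000 ng/ml to induce TMPK. Expression was assessed by Western blotting with actin as the internal control.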

[3] = tested on: RKO; test: Induction of thymidylate kinase expression in human RKO cells expressing Tet-On gene after 48 hrs by Western blotting; format: functional, cell-based; outline: as §1
[4] = tested on: RKO; test: Induction of 3-phosphoglycerate kinase expression in human RKO cells expressing Tet-On gene at 100 ng/ml after 72 hrs by Western blotting relative to control

C#C[C@@]1(COP(=O)(O)OP(=O)(O)OP(=O)(O)O)C=C[C@H](n2cc(C)c(=O)[nH]c2=O)O1
Ki/Km [1]: 0.15

Cc1cn([C@H]2C=C[C@@H](COP(=O)(O)OP(=O)(O)OP(=O)(O)O)O2)c(=O)[nH]c1=O
Ki/Km [1]: 1.1

C[C@H]1c2cccc(O)c2C(=O)C2=C(O)[C@]3(O)C(=O)C(C(N)=O)=C(O)[C@@H](N(C)C)[C@@H]3[C@@H](O)[C@@H]21.O [DOXYCYCLINE]
fold change (FC) [2]: 5 | Activity [3]: Dose-dependent effect | fold change (FC) [4]: 3
